Among the data in PubChem BioAssay AID624466 (The Scripps Research Institute Molecular Screening Center, 2012) are inhibition values, retold here.

Screen size: about 360,000 compounds; about 5,400 (1.5%) were called active. The list comes from a sample in which actives are over-represented; it also holds similar structures and randomly drawn compounds. Unmarked numbers belong to inactive results.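 The calls were made as follows: active = inhibition above a per-plate cutoff, the mean inhibition of test compounds on that plate plus 3 SD (cut at about 49% in these data); inactive = the rest.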

Trace amine-associated receptor 1 (Homo sapiens), sequence (Q96RJ0 whole entry, looked up): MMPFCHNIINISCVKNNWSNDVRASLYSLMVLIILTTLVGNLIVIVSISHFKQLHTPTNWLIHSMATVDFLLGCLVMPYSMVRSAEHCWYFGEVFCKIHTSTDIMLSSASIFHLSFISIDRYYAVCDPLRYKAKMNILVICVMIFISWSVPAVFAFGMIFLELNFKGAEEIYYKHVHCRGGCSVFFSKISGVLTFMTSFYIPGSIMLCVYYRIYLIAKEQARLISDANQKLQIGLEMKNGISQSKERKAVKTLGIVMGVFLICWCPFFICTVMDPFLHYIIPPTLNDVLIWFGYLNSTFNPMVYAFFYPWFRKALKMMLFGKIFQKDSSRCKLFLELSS

The target of this test is Trace amine-associated receptor 1 (Homo sapiens) (UniProt Q96RJ0). Kind of test: human TAAR1 antagonists, primary screen, Fluo-8 calcium fluorescence, CHO RD-HGA16 cells (AID 624466).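 Also: 0% = DMSO plus EC80 beta-PEA response and 100% = DMSO alone without agonist.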 The conditions noted are these: CHO RD-HGA16 TAAR1, Fluo-8 calcium fluorescence, antagonist; at 3 µM; hits give high values. In a few lines:
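Test system: RD-HGA16 CHO cells with stable hTAAR1 and Gα16 / Probe or stimulus: EC80 β-phenethylamine stimulus / Times: seeding 17-24 h prior, 75-min 37 °C, 30-min RT dye loading / Detection: Fluo-8 calcium-sensitive fluorescence / Read-out basis: % inhibition scaled between DMSO and EC80 PEA controls / Repeats: singlicate, one well per test compound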
`COc1ccccc1N1CC(C(=O)NCCN2C(=O)S/C(=C\c3cccnc3)C2=O)CC1=O` (stereo not drawn): the inhibition was -4.74%. As for `CSCCC(NC(=O)COc1ccccc1)C(=O)OCCOc1ccc(F)cc1` (stereo not drawn), the inhibition was 37.1%. Turning to `Cc1ccc(C)c(-n2nnnc2SCC(=O)c2c(N)n(C)c(=O)n(C)c2=O)c1`, the inhibition was -13.3%. Take `COc1ccc(N(CC(=O)N/N=C/c2cccc3c2OCCO3)S(=O)(=O)c2ccc(NC(C)=O)cc2)cc1`: the inhibition is 29.3%.

Take `COC(=O)c1c(-c2ccc(OC)cc2)c2c(c3c4cc(OC)ccc4n(S(=O)(=O)c4ccc(F)cc4)c13)C(=O)N(C)C2`: the inhibition was -12.2%. Take `CCC(C(=O)Nc1ccc(C(C)C)cc1)c1ccccc1` (stereo not drawn): the inhibition was 83.9% (active).

For `Cc1ccc(NC(=O)COC(=O)C2CC2)cc1S(=O)(=O)N1CCOCC1`, the inhibition is -10.1%. The value for `COc1ccc2[nH]c(C(=O)N/N=C/c3cc(OC)c(OC)c(OC)c3)cc2c1` was 50.5% (active); that for `CC(=O)C[C@@H](O)CC(=O)[C@H]1OC(=O)CCCCCCc2ccccc21` was 6.02%; that for `CN(c1ccccc1)S(=O)(=O)c1ccc(Cl)c(C(=O)OCC(N)=O)c1` was -0.08%. On to `COc1cc(C(=O)OC(C)C(=O)NCC2CCCCC2)cc(NC(=O)c2ccco2)c1OC` (stereo not drawn), for which the inhibition was -4.96%.

As for `CCOC(=O)[C@]12CCC=C1N(Cc1cccc3ccccc13)C(=O)[C@H](CC(=O)NCc1cccc(C(F)(F)F)c1)C2`, the inhibition is -4.64%.

In the case of `O=C(N/N=C/c1ccccc1O)/C(=C/c1ccccc1)CCO`, the inhibition is 12.2%. Turning to `Cc1ccc(C)c(S(=O)(=O)n2cnc3ccccc32)c1`, the inhibition was -29.5%. On to `COc1ccc(Br)cc1S(=O)(=O)N1CCN=C1C`, for which the inhibition was -4.85%. As to `O=C(NCc1ccc2c(c1)OCO2)c1sccc1Br`, the inhibition was -7.07%. On to `COC(=O)Cc1nnn2c1[C@H](C)[C@@H](OC)c1cc(Br)ccc1-2`, for which the inhibition was 1.99%. To `Cc1ccc(Sc2ccc(NC(=O)c3ccc(F)cc3)cc2C#N)cc1` belongs 47.8%; to `O=C(COC(=O)c1ccccc1SCC(=O)N1CCCC1)Nc1ccccc1OC(F)F`, 56.5% (active); to `CCCNC(=O)C1(C)CCN(Cc2csc(-c3ccc(Cl)cc3)n2)C1` (stereo not drawn), -5.66%. To `O=C1C(Sc2cccc(F)c2)=C[C@@]2(O)CC[C@@H](O)[C@]1(Sc1cccc(F)c1)[C@H]2O` belongs 1.99%. For `O=C(C[C@H]1CC[C@@H](NC(=O)c2ccncc2)[C@@H](CO)O1)NCC1CC1`, the inhibition is -5.86%.

As to `Cc1cc(Nc2ccc(Br)cc2F)n2ncnc2n1`, the inhibition is -22.8%.

In the case of `CCC(=O)Oc1cccc(C(=O)Nc2ccc(-c3nnc(-c4ccco4)o3)cc2)c1`, the inhibition is 63.3% (active). The value for `CCOC(=O)[C@]12CCCC=C1N(CCC1=CCCCC1)C(=O)[C@H](CC(=O)N1CCOCC1)C2` was -9.23%. To `Cc1ccc(-c2nnc(SCC(=O)N/N=C/c3cccs3)n2-c2ccc(C)cc2)cc1` belongs 7.24%.

Consider `O=C(Nc1cccc(S(=O)(=O)N2CCCCC2)c1)c1cncc(Br)c1`, for which the inhibition was 28.2%. The value for `COc1ccc2[nH]c(C(=O)Nc3ccccc3Cl)cc2c1` was -23.7%; that for `O=C(CSc1nnc(COc2ccc(Cl)cc2)n1Cc1ccco1)N1CCNC1=O` was 11.4%; that for `COC(=O)[C@]12CCCCC=C1N(Cc1cccc3ccccc13)C(=O)[C@H](CC(=O)N1CCOCC1)C2` was 34.8%. The value for `Cn1c(C(=O)NCCc2ccsc2)cc2c(=O)n(C)c3ccccc3c21` was 57.4% (active); that for `COC(=O)c1ccc2nc(-c3ccccc3)c(Cc3ccc(OC)cc3C)n2c1` was 3.43%; that for `CCCCCCCCN1C(=O)[C@@H](CC(=O)NCc2ccc(C)o2)C[C@@]2(C(=O)OC)C1=C[C@H](C(C)(C)C)O[C@@H]2C` was -36.1%. Regarding `O=C(OCC(=O)N1CCOCC1)c1ccc2ccccc2c1`, the inhibition is -11.6%. Consider `CCN(CC(=O)NC1CCS(=O)(=O)C1)S(=O)(=O)c1ccccc1` (stereo not drawn), for which the inhibition was -18%. With `NCCCNC(=S)NCCCN(Cc1ccc(Cl)cc1)c1ccc(Br)cn1`, the inhibition is 0.12%. `COc1cccc(OCc2cc(/C=N/NC(=O)c3nc(Cl)c(Cl)c(N)c3Cl)ccc2OC)c1`: the inhibition is -5%. As for `COc1ccc(-c2cc(C(=O)N(C)Cc3ccc(OC)c(OC)c3OC)c3ccccc3n2)cc1OC`, the inhibition is 78.5% (active). Take `CC(C)CNc1cccc2c1S(=O)(=O)N[C@H](C)CO2`: the inhibition is 9.62%. Regarding `CSc1ncnc2c1ncn2CC(=O)C1CCC2C3CCC4=CC(=O)CCC4(C)C3CCC12C` (stereo not drawn), the inhibition is 61.8% (active). Regarding `COc1ccccc1-c1cc(NC(C)=O)c2ncc(-c3ccc(F)cc3)n2c1`, the inhibition is 11%. The value for `Cc1ccc(O)c(NC(=S)NC(=O)COc2ccc(Br)cc2)c1` was 98.5% (active); that for `Cc1noc(C)c1NC(=O)Nc1ccc2c(c1)C(=O)N([C@H](C)CO)C[C@H](C)[C@H](CN(C)Cc1ccncc1)OCCCC[C@@H](C)O2` was 8.35%. As for `CN1CCN(CCC(=O)N/N=C/C=C2\N(C)c3ccccc3C2(C)C)CC1`, the inhibition is 28.4%. Consider `COc1ccc(Sc2ccc(NC(=O)c3cccc(Cl)c3)cc2C#N)cc1`, for which the inhibition was 48.8% (active). As for `O=C(O)c1ccccc1-c1ccccc1C(=O)Nc1nccs1`, the inhibition is -18.3%. For `CCCCCc1c(-c2ccc(OC)c(OC)c2)ncn1CCc1ccccc1OC`, the inhibition is 73.9% (active).

As for `Cc1ccc(-c2nc3c(C)cc(Br)cn3c2Cc2ccccc2)cc1`, the inhibition was -21.5%. With `Cc1ccc(NC(=O)N2c3ccccc3SC2c2ccco2)c(C)c1` (stereo not drawn), the inhibition was -10.8%. The value for `Oc1ccccc1C=NC1CCCCC1N=Cc1ccccc1O` (stereo not drawn) was 0.73%. On to `COc1cccc(Cn2cc(/C=N/NC(=O)c3cc(O)cc(O)c3)c3ccccc32)c1`, for which the inhibition was -11.8%. Take `CC[C@H](C)[C@H]1CNC(=O)C(=O)N1CC1CCN(CCc2ccc(OC)c(OC)c2)CC1`: the inhibition is 9.23%. As to `CC(NC(=O)c1ccccc1)C(=O)OCC(=O)Nc1cccc(S(=O)(=O)N2CCCC2)c1` (stereo not drawn), the inhibition was -4.21%.
